Source: ChEMBL document CHEMBL1138024, “Aryl urea analogs with broad-spectrum antibacterial activity” (Bioorg Med Chem Lett, 2004)
In brackets after ≈: the same amount, converted by molar mass. Blank lines part the entries; values can stand above or below the molecule they belong to.

Tests used:
Type in all cases: functional
[1] = test system: Staphylococcus aureus; assay: In vitro antibacterial activity against Staphylococcus aureus; value ranges from 6-12 uM
[2] = test system: Staphylococcus aureus; assay: In vitro antibacterial activity against Staphylococcus aureus; value ranges from 12-25 uM
[3] = test system: Staphylococcus aureus; assay: In vitro antibacterial activity against Staphylococcus aureus
[4] = test system: Enterococcus faecium; assay: Minimum inhibitory concentration against Enterococcus faecium ATCC 6569; value ranges from 6-12 uM
[5] = test system: Huh-7; assay: Cytotoxic concentration against Huh7 cells at 48 hours in MTT assay; value ranges from 50-100 uM; settings: Homo sapiens, Huh-7, 48 h
[6] = test system: Klebsiella pneumoniae; assay: Minimum inhibitory concentration against Klebsiella pneumoniae ATCC 13383; value ranges from 3-6 uM
[7] = test system: Enterococcus faecalis; assay: Minimum inhibitory concentration against Enterococcus faecalis ATCC 29212; value ranges from 6-12 uM
[8] = test system: Pseudomonas aeruginosa; assay: Minimum inhibitory concentration against Pseudomonas aeruginosa ATCC 25416
[9] = test system: Streptococcus pyogenes; assay: Minimum inhibitory concentration against Streptococcus pyogenes ATCC 49399; value ranges from 3-6 uM
[10] = test system: Proteus vulgaris; assay: Minimum inhibitory concentration against Proteus vulgaris ATCC 8427; value ranges from 12-25 uM
[11] = test system: Staphylococcus aureus; assay: Minimum inhibitory concentration against Staphylococcus aureus ATCC 13709; value ranges from 3-6 uM
[12] = test system: Staphylococcus aureus; assay: Minimum inhibitory concentration against Staphylococcus aureus ATCC 13709 (+4% BSA); value ranges from 25-50 uM
How it was run: (§1)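 Same microdilution MIC against S. aureus ATCC 13709, but with 4% bovine serum albumin in the wells. Compound in 0.5% DMSO in water, inoculum about 10³–10⁴ CFU/well, duplicates. Growth was read as A595 after 20–24 h at 37°C against a compound-free control. MIC is reported as the range between full inhibition and viable growth.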

[13] = test system: Staphylococcus aureus; assay: In vitro antibacterial activity against Staphylococcus aureus; value ranges from 3-6 uM
[14] = test system: Escherichia coli; assay: Minimum inhibitory concentration against Escherichia coli ATCC 25922; value ranges from 12-25 uM
[15] = test system: Staphylococcus aureus; assay: In vitro antibacterial activity against Staphylococcus aureus; value ranges from 25-50 uM
[16] = test system: Klebsiella pneumoniae; assay: Minimum inhibitory concentration against Klebsiella pneumoniae ATCC 13383; value ranges from 6-12 uM
[17] = test system: Streptococcus pyogenes; assay: Minimum inhibitory concentration against Streptococcus pyogenes ATCC 49399; value ranges from 6-12 uM
[18] = test system: Enterococcus faecium; assay: Minimum inhibitory concentration against Enterococcus faecium ATCC 6569
[19] = test system: Enterococcus faecalis; assay: Minimum inhibitory concentration against Enterococcus faecalis ATCC 29212; value ranges from 3-6 uM
[20] = test system: Escherichia coli; assay: Minimum inhibitory concentration against Escherichia coli ATCC 25922; value ranges from 6-12 uM
[21] = test system: Staphylococcus aureus; assay: Minimum inhibitory concentration against Staphylococcus aureus ATCC 13709 (+4% BSA); value ranges from 12-25 uM; how it was run: as §1
[22] = test system: Huh-7; assay: Cytotoxic concentration against Huh7 cells at 48 hours in MTT assay; value ranges from 12.5-25 uM; settings: Homo sapiens, Huh-7, 48 h
[23] = test system: Staphylococcus aureus; assay: In vitro antibacterial activity against Staphylococcus aureus; value ranges from 50-100 uM

MIC [1]: 12 µM (≈ 6.3 µg/mL)
Compound: FC(F)(F)c1ccc(N/C(S)=N/CCCNCc2cc(Br)cc(Br)c2)cc1

MIC [2]: 25 µM (≈ 14.6 µg/mL)
Compound: S=C(NCCCNCc1cc(Br)cc(Br)c1)Nc1ccc(I)cc1

MIC [3]: > 100 µM
Compound: CN(CCCNC(=O)Nc1ccc(C(F)(F)F)cc1)Cc1cc(Br)cc(Br)c1

MIC [4]: 12 µM (≈ 6.64 µg/mL)
MIC [6]: 6 µM (≈ 3.32 µg/mL)
MIC [7]: 12 µM (≈ 6.64 µg/mL)
MIC [8]: > 100 µM
MIC [9]: 6 µM (≈ 3.32 µg/mL)
MIC [10]: 25 µM (≈ 13.8 µg/mL)
MIC [11]: 6 µM (≈ 3.32 µg/mL)
MIC [12]: 50 µM (≈ 27.7 µg/mL)
MIC [13]: 6 µM (≈ 3.32 µg/mL)
MIC [14]: 25 µM (≈ 13.8 µg/mL)
Compound: CCOc1c(Br)cc(Br)cc1CNCCCNC(=O)Nc1ccc(C(F)(F)F)cc1
CC50 [5]: 100 µM

MIC [1]: 12 µM (≈ 5.69 µg/mL)
Compound: CCOc1ccc(Br)cc1CNCCCNC(=O)Nc1ccc(C(F)(F)F)cc1

MIC [1]: 12 µM (≈ 5.71 µg/mL)
Compound: O=C(NCCCNCc1cc(Br)cc(Br)c1)Nc1ccc(Cl)cc1

MIC [13]: 6 µM (≈ 2.52 µg/mL)
Compound: O=C(NCCCNCc1ccc(Cl)c(Cl)c1)Nc1ccc(C(F)(F)F)cc1

MIC [16]: 12 µM (≈ 6.11 µg/mL)
MIC [17]: 12 µM (≈ 6.11 µg/mL)
MIC [7]: 12 µM (≈ 6.11 µg/mL)
MIC [8]: > 100 µM
MIC [10]: 25 µM (≈ 12.7 µg/mL)
MIC [11]: 6 µM (≈ 3.05 µg/mL)
MIC [12]: 50 µM (≈ 25.5 µg/mL)
MIC [13]: 6 µM (≈ 3.05 µg/mL)
MIC [18]: > 100 µM
MIC [14]: 25 µM (≈ 12.7 µg/mL)
Compound: O=C(NCCCNCc1cc(Br)cc(Br)c1)Nc1ccc(C(F)(F)F)cc1

MIC [1]: 12 µM (≈ 6.3 µg/mL)
Compound: FC(F)(F)c1cccc(N/C(S)=N/CCCNCc2cc(Br)cc(Br)c2)c1

MIC [13]: 6 µM (≈ 3.06 µg/mL)
Compound: O=C(NCCCNCc1cc(Br)cc(Br)c1)Nc1ccc(Cl)c(Cl)c1

MIC [23]: 100 µM (≈ 38.7 µg/mL)
Compound: O=C(NCCCNCc1cc(F)cc(F)c1)Nc1ccc(C(F)(F)F)cc1

MIC [3]: > 100 µM
Compound: CC(=O)Nc1ccc(CNCCCNC(=O)Nc2ccc(C(F)(F)F)cc2)cc1

The remaining lines, values behind:

Compound: S=C(NCCCNCc1cc(Br)cc(Br)c1)Nc1ccc(Cl)c(Cl)c1
MIC [13]: 6 µM (≈ 3.16 µg/mL)

Compound: O=C(NCCCNCc1cccc(-c2ccccc2)c1)Nc1ccc(C(F)(F)F)cc1
MIC [1]: 12 µM (≈ 5.13 µg/mL)

Compound: COc1cccc(N/C(S)=N/CCCNCc2cc(Br)cc(Br)c2)c1
MIC [15]: 50 µM (≈ 24.4 µg/mL)

Compound: O=C(NCCCNCc1ccccc1OC(F)(F)F)Nc1ccc(C(F)(F)F)cc1
MIC [2]: 25 µM (≈ 10.9 µg/mL)

Compound: Fc1ccc(N/C(S)=N/CCCNCc2cc(Br)cc(Br)c2)cc1
MIC [2]: 25 µM (≈ 11.9 µg/mL)

Compound: COc1ccc(-c2ccc(CNCCCNC(=O)Nc3ccc(C(F)(F)F)cc3)cc2)cc1
MIC [13]: 6 µM (≈ 2.74 µg/mL)

Compound: COc1ccc(N/C(S)=N/CCCNCc2cc(Br)cc(Br)c2)cc1
MIC [15]: 50 µM (≈ 24.4 µg/mL)

Compound: S=C(NCCCNCc1cc(Br)cc(Br)c1)Nc1cccc(Br)c1
MIC [1]: 12 µM (≈ 6.43 µg/mL)

Compound: O=C(NCCCNCc1ccc(Oc2ccccc2)cc1)Nc1ccc(C(F)(F)F)cc1
MIC [19]: 6 µM (≈ 2.66 µg/mL)
MIC [16]: 12 µM (≈ 5.32 µg/mL)
MIC [20]: 12 µM (≈ 5.32 µg/mL)
MIC [8]: > 100 µM
MIC [9]: 6 µM (≈ 2.66 µg/mL)
MIC [10]: 25 µM (≈ 11.1 µg/mL)
MIC [11]: 6 µM (≈ 2.66 µg/mL)
MIC [13]: 6 µM (≈ 2.66 µg/mL)
MIC [18]: > 100 µM
MIC [21]: 25 µM (≈ 11.1 µg/mL)
CC50 [22]: 25 µM

Compound: COc1ccccc1-c1ccc(CNCCCNC(=O)Nc2ccc(C(F)(F)F)cc2)cc1
MIC [1]: 12 µM (≈ 5.49 µg/mL)

Compound: S=C(NCCCNCc1cc(Br)cc(Br)c1)Nc1cccc(Cl)c1
MIC [1]: 12 µM (≈ 5.9 µg/mL)
